Active and inactive are the calls of the source. The rule behind the calls is not given here.
Legend:
[1] = target: T1, Histone acetyltransferase KAT2B (Homo sapiens, UniProt Q92831); assay: Inhibition of Halo-tagged histone H3.3 binding to N-terminal Nano luciferase-fused full-length PCAF (unknown origin) expressed in HEK293T cells co-expressing C-terminal Halo-tagged histone H3.3 measured after 18 hrs by 618 fluorescent ligand-based BRET assay; assay type: cell-based
Outline: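 HEK293T cells co-transfected with histone H3.3-HaloTag and PCAF-NanoLuc. After 20 h, cells replated at 2×10^5/ml in phenol red-free DMEM with 4% FBS, with or without 100 nM NanoBRET 618 ligand. Compound dilutions or DMSO added, then 18 h at 37 °C, 5% CO2. Nano-Glo substrate added; 610/460 nm ratio minus no-ligand blank, in mBU; n = 2 biological replicates.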

MEF [2] = assay: Effect on Ooep gene expression in MEF cells at 2.5 uM measured after 48 hrs by RNA-sequencing analysis relative to control; assay type: functional, Mus musculus
Outline: (§1)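 Mouse embryonic fibroblasts treated 48 h; negative-control enantiomer at 2.5 µM, DMSO as blank. Total RNA extracted with TRIzol, checked by NanoDrop, then RNA-seq with n = 3 per set. Genes called changed at >1.5-fold with p < 0.05 against blank.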

[3] = target: STE20-like serine/threonine-protein kinase (Homo sapiens) (UniProt Q9H2G2); assay: Inhibition of human SLK (1 to 373 residues) using RLGRDKYKTLRQIRQ as substrate measured after 40 mins in presence of [gamma33P]ATP by scintillation counting method
Outline: (§2)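 Kinase panel of 422 kinases screened by Eurofins KinaseProfiler at a single test-compound concentration of 10 µM.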

[4] = target: Muscle, skeletal receptor tyrosine-protein kinase (Homo sapiens) (UniProt O15146); assay: Inhibition of recombinant human MuSK (530 to end residues) at 10 uM using myelin basic protein as substrate measured after 40 mins in presence of [gamma33P]ATP by scintillation counting method
[5] = target: Insulin receptor (Homo sapiens) (UniProt P06213); assay: Inhibition of recombinant human activated IR (1005 to 1310 residues) at 10 uM using KKKSPGEYVNIEFG as substrate measured after 40 mins in presence of [gamma33P]ATP by scintillation counting method
MEF [6] = assay: Effect on Gucy1a3 gene expression in MEF cells at 2.5 uM measured after 48 hrs by RNA-sequencing analysis relative to control; assay type: functional, Mus musculus; outline: as §1
[7] = target: Bromodomain-containing protein 9 (Homo sapiens) (UniProt Q9H8M2); assay: Binding affinity to human partial length BRD9 (R130 to V259 residues) expressed in bacterial expression system at 1 uM by BROMOscan assay
Outline: (§3)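 BROMOscan bromodomain cross-screen run by an outside service, compound at 1 µM against 32 recombinant bromodomains. Binding given as percent of control.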

MEF [8] = assay: Effect on Clec5a gene expression in MEF cells at 2.5 uM measured after 48 hrs by RNA-sequencing analysis relative to control; assay type: functional, Mus musculus; outline: as §1
[9] = target: Serine/threonine-protein kinase SIK3 (Homo sapiens) (UniProt Q9Y2K2); assay: Inhibition of human SIK3 (1 to 307 residues) using KKKVSRSGLYRSPSMPENLNRPR as substrate measured after 40 mins in presence of [gamma33P]ATP by scintillation counting method; outline: as §2
[10] = target: Beta-adrenergic receptor kinase 1 (Homo sapiens) (UniProt P25098); assay: Inhibition of recombinant full-length human GRK2 at 10 uM using casein as substrate measured after 40 mins in presence of [gamma33P]ATP by scintillation counting method
MEF [11] = assay: Effect on Slco1a5 gene expression in MEF cells at 2.5 uM measured after 48 hrs by RNA-sequencing analysis relative to control; assay type: functional, Mus musculus; outline: as §1
MEF [12] = assay: Effect on Cttnbp2 gene expression in MEF cells at 2.5 uM measured after 48 hrs by RNA-sequencing analysis relative to control; assay type: functional, Mus musculus; outline: as §1
[13] = target: Transcription initiation factor TFIID subunit 1-like (Homo sapiens) (UniProt Q8IZX4); assay: Binding affinity to human partial length TAF1L bromodomain 2 (Q1523 to D1654 residues) expressed in bacterial expression system at 1 uM by BROMOscan assay; outline: as §3
[14] = target: Receptor tyrosine-protein kinase erbB-4 (Homo sapiens) (UniProt Q15303); assay: Inhibition of recombinant human ErbB4 (706 to 991 residues) at 10 uM using poly (Glu, Tyr) 4:1 as substrate measured after 40 mins in presence of [gamma33P]ATP by scintillation counting method
[15] = target: T1, Histone acetyltransferase KAT2B; assay: Binding affinity to human N-terminal His-tagged PCAF assessed as change in melting temperature at 10 uM by SYPRO orange dye-based fluorescence assay
Outline: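 Thermal shift with His-tagged human bromodomain at 2 μM final in 10 mM HEPES pH 7.5, 500 mM NaCl. Compound at 10 μM final with 0.1% DMSO; SYPRO Orange at 1:1000. Equilibrated 3 min at 25 °C, then heated from 25 to 95 °C at 1 °C/min. Melting temperature shift taken from fluorescence; at least duplicate.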
Target sequence in this assay (Q92831 whole entry, looked up, the tested form may be a part): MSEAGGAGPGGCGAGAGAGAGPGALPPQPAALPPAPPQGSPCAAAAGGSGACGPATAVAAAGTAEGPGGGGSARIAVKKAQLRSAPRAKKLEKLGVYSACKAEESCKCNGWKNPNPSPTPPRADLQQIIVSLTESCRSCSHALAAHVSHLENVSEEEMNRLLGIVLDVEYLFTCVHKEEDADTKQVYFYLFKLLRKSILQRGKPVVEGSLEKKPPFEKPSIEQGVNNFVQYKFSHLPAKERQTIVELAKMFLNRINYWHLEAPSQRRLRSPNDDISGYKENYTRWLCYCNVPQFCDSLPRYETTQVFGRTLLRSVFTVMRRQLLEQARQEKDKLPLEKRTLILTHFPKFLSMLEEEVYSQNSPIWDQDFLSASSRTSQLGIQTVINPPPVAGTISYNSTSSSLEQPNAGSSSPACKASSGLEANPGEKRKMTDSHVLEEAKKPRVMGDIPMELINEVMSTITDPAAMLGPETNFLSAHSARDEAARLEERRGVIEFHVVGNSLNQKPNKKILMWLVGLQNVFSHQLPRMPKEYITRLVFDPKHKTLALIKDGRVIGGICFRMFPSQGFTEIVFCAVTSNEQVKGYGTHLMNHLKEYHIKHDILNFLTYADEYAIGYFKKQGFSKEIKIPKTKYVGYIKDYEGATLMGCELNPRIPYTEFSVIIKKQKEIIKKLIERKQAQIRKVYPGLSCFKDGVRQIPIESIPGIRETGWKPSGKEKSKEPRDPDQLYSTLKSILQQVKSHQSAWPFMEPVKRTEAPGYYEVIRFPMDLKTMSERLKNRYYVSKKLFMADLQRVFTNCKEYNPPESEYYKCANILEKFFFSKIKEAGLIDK

MEF [16] = assay: Effect on plekhb1 gene expression in MEF cells at 2.5 uM measured after 48 hrs by RNA-sequencing analysis relative to control; assay type: functional, Mus musculus
Outline: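 MEF cells treated for 48 h with test compound, with (S,S) enantiomer at 2.5 µM as negative control and DMSO as blank; total RNA (TRIzol, n = 3 per set) analysed by RNA-seq; genes counted as changed at >1.5-fold, p < 0.05, relative to blank control.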

Homo sapiens [17] = species: Homo sapiens; assay: Inhibition of recombinant full-length human PI3K p110alpha/p65alpha (1 to 571 residues) at 10 uM using phosphatidylinositol-4, 5-bisphosphate as substrate measured after 40 mins by HTRF assay
[18] = target: Testis-specific serine/threonine-protein kinase 3 (Homo sapiens) (UniProt Q96PN8); assay: Inhibition of recombinant full-length human TSSK3 at 10 uM using AMARAASAAALARRR as substrate measured after 40 mins in presence of [gamma33P]ATP by scintillation counting method
MEF [19] = assay: Effect on Nuggc gene expression in MEF cells at 2.5 uM measured after 48 hrs by RNA-sequencing analysis relative to control; assay type: functional, Mus musculus; outline: as §1
MEF [20] = assay: Effect on Fmn2 gene expression in MEF cells at 2.5 uM measured after 48 hrs by RNA-sequencing analysis relative to control; assay type: functional, Mus musculus; outline: as §1
MEF [21] = assay: Effect on Gm3173 gene expression in MEF cells at 2.5 uM measured after 48 hrs by RNA-sequencing analysis relative to control; assay type: functional, Mus musculus; outline: as §1
Homo sapiens [22] = species: Homo sapiens; assay: Inhibition of recombinant human BrSK2 S251I mutant (2 to end residues) at 10 uM using KKLNRTLSFAEPG as substrate measured after 40 mins in presence of [gamma33P]ATP by scintillation counting method
[23] = Unbound fraction in Sprague-Dawley rat plasma at 1 uM measured after 16 hrs by equilibrium dialysis-based LC-MS/MS analysis; assay type: ADME, cell-free
[24] = target: Mitogen-activated protein kinase 1 (Mus musculus) (UniProt P63085); assay: Inhibition of mouse MAPK2 at 10 uM
MEF [25] = assay: Effect on Lonrf3 gene expression in MEF cells at 2.5 uM measured after 48 hrs by RNA-sequencing analysis relative to control; assay type: functional, Mus musculus; outline: as §1

Bromodomain-containing protein 9 (Homo sapiens), sequence (Q9H8M2 whole entry, the tested form may be a part): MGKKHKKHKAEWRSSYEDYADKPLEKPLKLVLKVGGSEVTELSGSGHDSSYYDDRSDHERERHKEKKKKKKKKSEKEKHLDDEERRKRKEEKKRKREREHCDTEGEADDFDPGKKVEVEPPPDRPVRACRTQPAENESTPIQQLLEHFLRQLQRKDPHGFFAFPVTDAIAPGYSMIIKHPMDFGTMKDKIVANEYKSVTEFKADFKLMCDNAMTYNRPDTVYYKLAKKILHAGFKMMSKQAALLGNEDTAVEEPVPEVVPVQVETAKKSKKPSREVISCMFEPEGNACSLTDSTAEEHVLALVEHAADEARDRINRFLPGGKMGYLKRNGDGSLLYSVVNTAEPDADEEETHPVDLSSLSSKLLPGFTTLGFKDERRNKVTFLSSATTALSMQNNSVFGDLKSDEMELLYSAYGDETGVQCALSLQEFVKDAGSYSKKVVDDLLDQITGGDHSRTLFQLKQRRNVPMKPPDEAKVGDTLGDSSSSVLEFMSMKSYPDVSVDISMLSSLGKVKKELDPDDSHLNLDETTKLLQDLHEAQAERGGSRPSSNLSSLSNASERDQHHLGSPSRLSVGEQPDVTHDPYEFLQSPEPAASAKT
STE20-like serine/threonine-protein kinase (Homo sapiens), sequence (Q9H2G2 whole entry, looked up, the tested form may be a part): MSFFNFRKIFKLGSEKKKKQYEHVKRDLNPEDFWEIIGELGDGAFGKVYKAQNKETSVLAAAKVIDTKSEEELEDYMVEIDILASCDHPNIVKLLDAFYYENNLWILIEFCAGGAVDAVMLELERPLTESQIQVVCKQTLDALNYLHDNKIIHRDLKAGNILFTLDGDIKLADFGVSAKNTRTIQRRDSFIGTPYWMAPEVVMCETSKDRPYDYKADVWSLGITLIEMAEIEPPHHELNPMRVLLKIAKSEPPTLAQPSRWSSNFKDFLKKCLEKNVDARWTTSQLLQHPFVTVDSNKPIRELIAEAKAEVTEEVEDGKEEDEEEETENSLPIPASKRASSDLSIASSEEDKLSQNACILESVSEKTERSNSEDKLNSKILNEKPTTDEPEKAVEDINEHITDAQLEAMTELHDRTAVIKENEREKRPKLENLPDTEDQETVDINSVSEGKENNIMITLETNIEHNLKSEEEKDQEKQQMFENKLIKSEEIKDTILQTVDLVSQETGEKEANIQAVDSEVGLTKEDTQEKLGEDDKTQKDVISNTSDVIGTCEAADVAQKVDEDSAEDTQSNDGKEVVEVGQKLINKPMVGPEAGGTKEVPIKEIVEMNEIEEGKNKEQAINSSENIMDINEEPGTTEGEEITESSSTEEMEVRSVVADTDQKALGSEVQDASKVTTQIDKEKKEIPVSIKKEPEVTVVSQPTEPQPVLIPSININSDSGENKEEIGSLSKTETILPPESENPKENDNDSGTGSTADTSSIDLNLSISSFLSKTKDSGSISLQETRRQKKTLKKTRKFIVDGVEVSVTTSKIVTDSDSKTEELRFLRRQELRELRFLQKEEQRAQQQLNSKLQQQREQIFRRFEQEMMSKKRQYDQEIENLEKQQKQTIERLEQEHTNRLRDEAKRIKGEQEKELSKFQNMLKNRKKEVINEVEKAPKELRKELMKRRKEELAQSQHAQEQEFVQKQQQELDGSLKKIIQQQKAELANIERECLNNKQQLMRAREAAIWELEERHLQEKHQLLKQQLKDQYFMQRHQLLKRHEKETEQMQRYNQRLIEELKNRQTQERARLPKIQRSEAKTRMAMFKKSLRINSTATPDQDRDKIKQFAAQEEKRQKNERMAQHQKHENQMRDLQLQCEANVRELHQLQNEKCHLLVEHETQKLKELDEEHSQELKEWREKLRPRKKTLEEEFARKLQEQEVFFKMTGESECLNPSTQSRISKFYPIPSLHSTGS
Mitogen-activated protein kinase 1 (Mus musculus), sequence (P63085 whole entry): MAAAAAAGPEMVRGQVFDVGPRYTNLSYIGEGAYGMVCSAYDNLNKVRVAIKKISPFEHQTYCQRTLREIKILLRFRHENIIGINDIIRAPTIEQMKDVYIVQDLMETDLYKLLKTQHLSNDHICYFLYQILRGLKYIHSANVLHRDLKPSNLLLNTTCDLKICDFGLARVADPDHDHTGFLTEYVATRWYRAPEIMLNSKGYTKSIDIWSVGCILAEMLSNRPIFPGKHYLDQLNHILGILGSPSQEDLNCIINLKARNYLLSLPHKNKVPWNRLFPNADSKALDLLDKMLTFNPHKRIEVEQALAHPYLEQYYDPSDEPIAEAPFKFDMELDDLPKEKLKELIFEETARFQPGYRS
Insulin receptor (Homo sapiens), sequence (P06213 28-758 limits assumed): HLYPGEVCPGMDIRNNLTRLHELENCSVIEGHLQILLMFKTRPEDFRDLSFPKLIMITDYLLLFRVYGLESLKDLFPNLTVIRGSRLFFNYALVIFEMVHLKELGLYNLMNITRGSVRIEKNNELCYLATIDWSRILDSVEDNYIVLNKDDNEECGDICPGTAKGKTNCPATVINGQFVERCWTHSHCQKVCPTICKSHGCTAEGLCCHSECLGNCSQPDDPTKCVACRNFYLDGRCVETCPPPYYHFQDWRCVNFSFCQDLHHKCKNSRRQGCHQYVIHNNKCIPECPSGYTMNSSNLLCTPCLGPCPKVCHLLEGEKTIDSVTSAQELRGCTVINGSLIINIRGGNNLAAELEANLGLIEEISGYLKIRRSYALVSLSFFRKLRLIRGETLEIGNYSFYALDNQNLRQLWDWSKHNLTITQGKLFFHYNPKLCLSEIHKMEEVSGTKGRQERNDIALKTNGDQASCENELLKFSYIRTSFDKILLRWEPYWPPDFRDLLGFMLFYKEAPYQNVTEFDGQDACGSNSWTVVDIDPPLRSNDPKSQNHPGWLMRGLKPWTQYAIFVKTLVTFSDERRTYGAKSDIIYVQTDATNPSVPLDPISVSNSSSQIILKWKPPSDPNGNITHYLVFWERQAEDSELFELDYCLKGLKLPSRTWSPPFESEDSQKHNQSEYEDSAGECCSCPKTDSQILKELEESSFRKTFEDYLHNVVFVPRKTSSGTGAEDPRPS
Insulin receptor (Homo sapiens), sequence (P06213 763-1382 limits assumed): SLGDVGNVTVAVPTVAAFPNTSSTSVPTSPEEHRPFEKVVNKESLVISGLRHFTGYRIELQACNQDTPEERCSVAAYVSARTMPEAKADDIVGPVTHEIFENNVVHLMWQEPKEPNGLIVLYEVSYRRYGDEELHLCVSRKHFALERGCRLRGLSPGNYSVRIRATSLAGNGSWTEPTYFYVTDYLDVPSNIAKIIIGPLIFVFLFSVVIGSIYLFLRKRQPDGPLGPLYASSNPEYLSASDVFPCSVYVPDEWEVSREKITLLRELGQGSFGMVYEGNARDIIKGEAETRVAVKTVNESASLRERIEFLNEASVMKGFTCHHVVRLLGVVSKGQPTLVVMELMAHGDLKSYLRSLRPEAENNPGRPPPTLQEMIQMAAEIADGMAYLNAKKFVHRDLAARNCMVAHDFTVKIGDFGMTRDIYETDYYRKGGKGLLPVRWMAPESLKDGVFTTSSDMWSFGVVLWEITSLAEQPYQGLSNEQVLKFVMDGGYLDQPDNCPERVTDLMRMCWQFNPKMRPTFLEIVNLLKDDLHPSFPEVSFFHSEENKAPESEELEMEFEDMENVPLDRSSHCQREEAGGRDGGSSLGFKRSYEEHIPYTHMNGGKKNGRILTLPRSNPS
Beta-adrenergic receptor kinase 1 (Homo sapiens), sequence (P25098 whole entry): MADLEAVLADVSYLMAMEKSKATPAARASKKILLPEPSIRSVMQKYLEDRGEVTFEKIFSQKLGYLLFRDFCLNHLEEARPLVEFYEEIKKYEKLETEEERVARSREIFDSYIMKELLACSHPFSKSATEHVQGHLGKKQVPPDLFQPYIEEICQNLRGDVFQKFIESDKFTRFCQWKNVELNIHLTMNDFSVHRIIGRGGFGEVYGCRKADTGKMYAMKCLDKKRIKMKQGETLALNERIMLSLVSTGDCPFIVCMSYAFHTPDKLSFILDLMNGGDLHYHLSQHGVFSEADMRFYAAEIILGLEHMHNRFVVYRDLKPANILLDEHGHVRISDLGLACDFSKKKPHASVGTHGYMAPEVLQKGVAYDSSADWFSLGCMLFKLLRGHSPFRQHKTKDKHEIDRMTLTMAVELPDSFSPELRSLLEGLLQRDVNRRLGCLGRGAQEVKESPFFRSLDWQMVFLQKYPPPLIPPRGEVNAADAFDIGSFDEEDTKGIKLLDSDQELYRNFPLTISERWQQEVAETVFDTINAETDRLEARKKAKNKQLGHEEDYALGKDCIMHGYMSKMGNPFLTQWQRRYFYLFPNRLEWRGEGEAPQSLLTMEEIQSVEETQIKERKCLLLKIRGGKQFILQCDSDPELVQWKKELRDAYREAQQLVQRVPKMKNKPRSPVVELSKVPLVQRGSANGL

SMILES	inhibition [1]	fold change (FC) (MEF [2])	fold change (FC) (MEF [6])	fold change (FC) (MEF [8])	fold change (FC) (MEF [11])	fold change (FC) (MEF [12])	ΔTm [15]	fold change (FC) (MEF [16])	fold change (FC) (MEF [19])	fold change (FC) (MEF [20])	fold change (FC) (MEF [21])	fold change (FC) (MEF [25])	further results
CN1C[C@H](Nc2nc3cc[nH]c3c(=O)n2C)C[C@H](c2ccc3c(c2)OCCO3)C1	Dose-dependent effect	>1.5	>1.5	>1.5	>1.5	>1.5	9.5 °C	>1.5	>1.5	>1.5	>1.5	>1.5	IC50 [1]: 118 nM; inhibition [3]: inactive; inhibition [4]: inactive; inhibition [5]: inactive; Activity [7]: inactive; inhibition [9]: inactive; inhibition [10]: inactive; Activity [13]: inactive; inhibition [14]: inactive; inhibition (Homo sapiens [17]): inactive; inhibition [18]: inactive; inhibition (Homo sapiens [22]): inactive; fraction unbound at 16 h, 1 µM [23]: 0.058; inhibition [24]: inactive
CN1C[C@@H](Nc2nc3cc[nH]c3c(=O)n2C)C[C@@H](c2ccc3c(c2)OCCO3)C1	inactive	>1.5	>1.5	>1.5	>1.5	>1.5	0.7 °C	>1.5	>1.5	>1.5	>1.5	>1.5	–
